For five compounds, inhibition in vivo and Activity results are on record in ChEMBL document CHEMBL1139963, “Boswellic acids and glucosamine show synergistic effect in preclinical anti-inflammatory study in rats” (2007).

Structures are written as SMILES. The source made the active and inactive calls. The rule behind the calls is not given here.

Assay [1] has as its system Rattus norvegicus. In words: Antiinflammatory activity against carrageenan-induced paw edema in Wistar rat assessed as reduction of paw edema at 250 mg/kg after 3 hrs relative to control. It is filed as functional. The essentials: (§1)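 Rats, five per group, were dosed orally with suspensions in 2% gum acacia. After 45 min, freshly prepared 10 mg/ml carrageenan was injected subplantar into the left hind paw, with saline in the contralateral paw. Paw volume was measured by volume differential meter immediately and hourly to 4 h. Percent protection was calculated versus control. Data are means ± SE, analysed by Student's t-test.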

The test system of assay [2] is Rattus norvegicus. In words: Antiinflammatory activity against carrageenan-induced paw edema in Wistar rat assessed as reduction of paw edema at 250 mg/kg after 4 hrs relative to control. It is filed as functional. The essentials: as §1
Assay [3] deals with Rattus norvegicus. In words: Antiarthritic activity against Mycobacterium tuberculosis-induced rat arthritic model assessed as inhibition of chronic phase inflammation at 250 mg/kg relative to control. It is filed as functional. The method in brief:
(§2)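 Adjuvant arthritis in rats, five per group. A 5 mg/ml suspension of heat-killed Mycobacterium tuberculosis in liquid paraffin was injected subplantar into the left hind foot. Oral dosing ran from one day before immunization to day 13. Paw volume was measured on alternate days, and percent change was calculated versus the vehicle control. The chronic phase begins after day 8. Data are means ± SE, analysed by Student's t-test.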

In assay [4] the test system is Rattus norvegicus. The assay is described as follows: Antiinflammatory activity against carrageenan-induced paw edema in Wistar rat assessed as reduction of paw edema at 250 mg/kg relative to control. On the set-up: dose 250 mg/kg. It is filed as functional, organism-based. The essentials:
as §1
In general terms: Carrageenan injected into the paw causes an acute inflammation.

The subject of assay [5] is Rattus norvegicus. In words: Antiarthritic activity against Mycobacterium tuberculosis-induced rat arthritic model at 250 mg/kg relative to control. It is filed as functional, organism-based. More on the design: dose 250 mg/kg. The essentials: as §2
Assay [6] concerns Rattus norvegicus. The assay is described as follows: Antiinflammatory activity against carrageenan-induced paw edema in Wistar rat assessed as reduction of paw edema at 100 mg/kg relative to control. It is filed as functional. On the set-up: scale not given: the % may be the effect or the level left. The method in brief:
as §1

Assay [7] relates to Rattus norvegicus. In words: Antiarthritic activity against Mycobacterium tuberculosis-induced rat arthritic model assessed as inhibition of acute phase inflammation at 100 mg/kg relative to control. It is filed as functional, organism-based. On the set-up: dose 100 mg/kg. The essentials:
as §2

The test system of assay [8] is Rattus norvegicus. The assay is described as follows: Antiarthritic activity against Mycobacterium tuberculosis-induced rat arthritic model assessed as inhibition of chronic phase inflammation at 100 mg/kg relative to control. On the set-up: dose 100 mg/kg. It is filed as functional, organism-based. The method in brief: as §2

In general, inhibition in vivo refers to the percentage by which the read-out fell short of the control. For the compound `C[C@H]1[C@H](C)CC[C@]2(C)CC[C@]3(C)C(=CC[C@@H]4[C@@]5(C)CC[C@@H](O)[C@](C)(C(=O)O)[C@@H]5CC[C@]43C)[C@H]12` [BOSWELLIC ACID], the inhibition in vivo at 250 mg/kg is 28.6% in the assay on Rattus norvegicus [1], 25.8% with Rattus norvegicus [2] and 36.4% in the assay on Rattus norvegicus [3].

Consider `CC1(C)CC[C@]2(C)CC[C@]3(C)C(=CC[C@@H]4[C@@]5(C)CC[C@@H](O)[C@](C)(C(=O)O)[C@@H]5CC[C@]43C)[C@@H]2C1`, for which the results for the inhibition in vivo at 250 mg/kg in the assay with Rattus norvegicus [1], in the assay with Rattus norvegicus [2] and with Rattus norvegicus [3] were 28.6%, 25.8% and 36.4%, respectively.

Take `N[C@@H]1[C@@H](O)[C@H](O)[C@@H](CO)O[C@H]1O` [GLUCOSAMINE]: the values for the inhibition in vivo at 250 mg/kg in the assay with Rattus norvegicus [1], with Rattus norvegicus [2] and in the assay on Rattus norvegicus [3] were 15.2%, 16.1% and 21.6%, respectively.

Turning to `C[C@H]1[C@H](C)CC[C@]2(C)CC[C@]3(C)C(=CC(=O)[C@@H]4[C@@]5(C)CC[C@@H](O)[C@](C)(C(=O)O)[C@@H]5CC[C@]43C)[C@H]12`, the outcome in the assay on Rattus norvegicus [4] and in the assay on Rattus norvegicus [5] was Active.

In the case of `CC(C)Cc1ccc([C@H](C)C(=O)O)cc1` [DEXIBUPROFEN], in the assay on Rattus norvegicus [6], the Activity came to 55.64%. The result with Rattus norvegicus [7] and in the assay with Rattus norvegicus [8] was Active.
